Here are results for 24 compounds from ChEMBL document CHEMBL1153870, “Synthesis of glycose carbamides and evaluation of the induction of erythroid differentiation of human erythroleukemic K562 cells” (Eur J Med Chem, 2009).

Assay [1] concerns K562. The experiment in a line: Induction of erythroid differentiation in human K562 cells assessed as benzidine-positive cells at 1 mM after 6 days. It counts as functional. In a few lines:
(§1)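 K562 cells were seeded at 30,000 cells/mL in medium with 10% FBS and antibiotics, then exposed to compounds at the indicated concentrations for a 6-day induction period. Hemoglobin-containing cells were scored by benzidine staining and expressed as % benzidine-positive cells. Values are mean ± SD of three independent experiments.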

Assay [2] relates to K562. Briefly: Antiproliferative activity against human K562 cells. Format: functional, cell-based. In a few lines:
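K562 cells were seeded at 30,000 cells/mL in medium with 10% FBS, penicillin and streptomycin. They were cultured with or without test compounds at the indicated concentrations. Cell number per mL was counted with a Coulter counter on different days after culture set-up.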

Assay [3] concerns K562. The experiment in a line: Induction of erythroid differentiation in human K562 cells assessed as benzidine-positive cells after 6 days. It counts as functional. Also on record: concentration or dose not given beside the values. In a few lines: as §1
Assay [4] relates to K562. Briefly: Induction of erythroid differentiation in human K562 cells assessed as benzidine-positive cells at 0.1 mM after 6 days. It counts as functional. In a few lines: as §1
The subject of assay [5] is K562. The experiment in a line: Induction of erythroid differentiation in human K562 cells assessed as benzidine-positive cells at 20 mM after 6 days. Format: functional. In a few lines: as §1
Assay [6] deals with K562. The experiment in a line: Induction of erythroid differentiation in human K562 cells assessed as benzidine-positive cells at 0.75 mM after 6 days. It counts as functional. In a few lines:
(§2)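 Erythroid induction was measured with compound combined with a sub-optimal concentration of ara-C. K562 cells were seeded at 30,000 cells/mL in medium with 10% FBS and antibiotics and co-treated for 6 days. Read-out was % benzidine-positive (hemoglobin-containing) cells, given as mean ± SD of three independent experiments.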

The subject of assay [7] is K562. The experiment in a line: Induction of erythroid differentiation in human K562 cells assessed as benzidine-positive cells at 500 mM after 6 days. Particulars: in the assay text read “500 nM” for “500 mM”. Format: functional. In short, it runs like this: as §1
The subject of assay [8] is K562. The experiment in a line: Induction of erythroid differentiation in human K562 cells assessed as benzidine-positive cells at 0.5 mM after 6 days. Format: functional. In short, it runs like this:
as §1

Assay [9] relates to K562. Briefly: Induction of erythroid differentiation in human K562 cells assessed as benzidine-positive cells at 5 mM after 6 days. It counts as functional. In a few lines:
as §1

Assay [10] has as its system K562. The experiment in a line: Induction of erythroid differentiation in human K562 cells assessed as benzidine-positive cells at 8 mM after 6 days. It counts as functional. In a few lines: as §2

As for `COc1cccc(CC(=O)N[C@H]2[C@H]3OC(C)(C)O[C@H]3O[C@@H]2[C@H]2COC(C)(C)O2)c1`, in the assay on K562 [1], the Activity is recorded as 43%.

For orientation: IC50 means the concentration at which inhibition is half-maximal. In the assay on K562 [2], `CC(C)(C)CC(=O)N[C@@H]1[C@H]2OC(C)(C)O[C@H]2O[C@@H]1[C@H](O)CO` came in with an IC50 of 5000 µM. Besides, in the assay with K562 [3], the Activity turned out to be 15%. The corresponding values for `CCC(=O)N[C@@H]1[C@H]2OC(C)(C)O[C@H]2O[C@@H]1[C@H](O)CO` are 30000 µM and 20%. Take `CC1(C)O[C@H]2O[C@H]([C@H](O)CO)[C@@H](NC(=O)c3ccc(-c4ccccc4)cc3)[C@H]2O1`: in the assay on K562 [4], the Activity is recorded as 33%. `CCC(=O)N[C@H]1[C@H]2OC(C)(C)O[C@H]2O[C@@H]1[C@H]1COC(C)(C)O1`: in the assay with K562 [2], the midpoint of inhibition, the IC50, lay at 7500 µM. In addition, in the assay with K562 [3], the Activity is 19%. `CC1(C)O[C@H]2O[C@H]([C@H](O)CO)[C@@H](NC(=O)C(C)(C)C)[C@H]2O1` registered a half-inhibitory concentration (IC50) in the assay on K562 [2] of 20000 µM. In addition, the Activity amounted to 40% in the assay with K562 [5] and 25% with K562 [3]. On to `CC1(C)O[C@H]2O[C@H]([C@H]3COC(C)(C)O3)[C@@H](NC(=O)CCc3ccccc3)[C@H]2O1`, for which the Activity with K562 [6] stood at 49%. As for `Nc1ccn([C@@H]2O[C@H](CO)[C@@H](O)[C@@H]2O)c(=O)n1` [CYTARABINE], the Activity in the assay with K562 [7] amounted to 22%; in the assay with K562 [3] it was 78%. Turning to `COc1ccc(C(=O)N[C@H]2[C@H]3OC(C)(C)O[C@H]3O[C@@H]2[C@H](O)CO)cc1`, half-maximal inhibition in the assay on K562 [2] (IC50) was put at 2500 µM. In addition, the Activity in the assay with K562 [3] was found to be 24%. On the same counts, the results for `CCCCCC(=O)N[C@@H]1[C@H]2OC(C)(C)O[C@H]2O[C@@H]1[C@H](O)CO` are 10000 µM and 28%. The corresponding values for `CO[C@H]1C[C@@H]2CC[C@@H](C)[C@@](O)(O2)C(=O)C(=O)N2CCCC[C@H]2C(=O)O[C@H]([C@H](C)C[C@@H]2CC[C@@H](O)[C@H](OC)C2)CC(=O)[C@H](C)/C=C(\C)[C@@H](O)[C@@H](OC)C(=O)[C@H](C)C[C@H](C)/C=C/C=C/C=C/1C` [SIROLIMUS] are 1000 µM and 75.5%. For the compound `CCCC(=O)N[C@@H]1[C@H]2OC(C)(C)O[C@H]2O[C@@H]1[C@H](O)CO`, the Activity with K562 [8] stood at 35%; in the assay on K562 [3], 20%. The same compound gave an IC50 in the assay with K562 [2] of 500 µM.

As to `CC(C)CC(=O)N[C@@H]1[C@H]2OC(C)(C)O[C@H]2O[C@@H]1[C@H](O)CO`, in the assay on K562 [2], the IC50 stood at 5000 µM. Besides, the Activity in the assay with K562 [3] came out at 25%. Take `CC1(C)O[C@H]2O[C@H]([C@H]3COC(C)(C)O3)[C@@H](NC(=O)C3CCCC3)[C@H]2O1`: in the assay on K562 [2], 1000 µM corresponded to half-maximal inhibition (IC50). Further, the Activity in the assay with K562 [3] came out at 21%. `COc1ccc(OC)c(CC(=O)N[C@H]2[C@H]3OC(C)(C)O[C@H]3O[C@@H]2[C@H]2COC(C)(C)O2)c1`: the Activity with K562 [8] is reported as 50%. `CCCC(=O)N[C@H]1[C@H]2OC(C)(C)O[C@H]2O[C@@H]1[C@H](O)CO` had an IC50 in the assay on K562 [2] of 20000 µM. The Activity stood at 40% with K562 [5] and 20% in the assay on K562 [3].

`CO[C@@H]1O[C@H](CNC(=O)C2CC2)[C@@H]2OC(C)(C)O[C@@H]2[C@H]1O` had an IC50 in the assay with K562 [2] of 250 µM. For the same compound, the Activity with K562 [3] worked out at 27%. On the same counts, the results for `CO[C@H](C(=O)[C@@H](O)[C@@H](C)O)[C@@H]1Cc2cc3cc(O[C@H]4C[C@@H](O[C@@H]5C[C@@H](O)[C@H](O)[C@@H](C)O5)[C@H](O)[C@@H](C)O4)c(C)c(O)c3c(O)c2C(=O)[C@H]1O[C@H]1C[C@@H](O[C@@H]2C[C@@H](O)[C@@H](O[C@@H]3C[C@](C)(O)[C@H](O)[C@@H](C)O3)[C@@H](C)O2)[C@H](O)[C@@H](C)O1` [PLICAMYCIN] are 0.1 µM and 86%.

On to `CC1(C)O[C@H]2O[C@H]([C@H](O)CO)[C@H](NC(=O)C(C)(C)C)[C@H]2O1`, for which, in the assay with K562 [9], the Activity is recorded as 68%.

Take `CC#CC(=O)N[C@@H]1[C@H]2OC(C)(C)O[C@H]2O[C@@H]1[C@H]1COC(C)(C)O1`: in the assay with K562 [2], the IC50 was found to be 500 µM. The Activity in the assay on K562 [3] is 19%.

As to `CC(C)C(=O)N[C@H]1[C@H]2OC(C)(C)O[C@H]2O[C@@H]1[C@H](O)CO`, in the assay on K562 [10], the Activity was 66%. In the assay with K562 [2], `CCCC(=O)NC[C@H]1O[C@H](OC)[C@H](O)[C@H]2OC(C)(C)O[C@H]21` gave an IC50 of 100 µM. For the same compound, the Activity in the assay on K562 [3] is 18%. On the same counts, the results for `CCCCC(=O)N[C@@H]1[C@H]2OC(C)(C)O[C@H]2O[C@@H]1[C@H](O)CO` are 5000 µM and 18%. Turning to `CCCC(=O)O` [BUTYRIC ACID], in the assay with K562 [2], the IC50 came to 2000 µM. The Activity in the assay on K562 [3] was found to be 32.5%.
